# Experimental data reported in ChEMBL document CHEMBL4813913, “In vitro identification of imidazo[1,2-a]pyrazine-based antileishmanial agents and evaluation of L. major casein kinase 1 inhibition” (Eur J Med Chem, 2021).
# How the values were obtained:
# [1] = Selectivity index, ratio of CC50 for mouse RAW264.7 cells to IC50 for amastigote stage of Leishmania amazonensis (MHOM/BR/73/M2269) infected in mouse RAW264.7 cells; format: toxicity, cell-based; settings: read-out: Ratio CC50/IC50
# How it was run: (§1)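 Selectivity index is CC50 on RAW 264.7 or MRC-5 cells divided by IC50 on intracellular amastigotes.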
# [2] = Selectivity index, ratio of CC50 for mouse RAW264.7 cells to IC50 for amastigote stage of Leishmania infantum (MHOM/FR/2008/LEM5700) infected in mouse RAW264.7 cells; format: toxicity, cell-based; settings: read-out: Ratio CC50/IC50; how it was run: as §1
# [3] = Cytotoxicity against mouse RAW264.7 cells assessed as reduction in cell growth measured after 48 hrs by SYBR Green 1 dye based fluorescence assay
# How it was run: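 RAW 264.7 cells seeded at 100,000 cells/well in DMEM with 10% FBS, 24 h at 37 °C, 5% CO₂. Two-fold serial dilutions, final 49 nM–100 μM, for 48 h. Growth read by SYBR Green I. CC50 by nonlinear regression. Miltefosine reference; untreated cells as growth control.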
# [4] = Selectivity index, ratio of CC50 for mouse RAW264.7 cells to IC50 for amastigote stage of Leishmania donovani (MHOM/ET/67/HU3) infected in mouse RAW264.7 cells; format: toxicity, cell-based; settings: read-out: Ratio CC50/IC50; how it was run: as §1
# [5] = test system: Leishmania donovani; assay: Antileishmanial activity against amastigote stage of Leishmania donovani (MHOM/ET/67/HU3) infected in mouse RAW264.7 cells assessed as reduction in parasitic proliferation measured by SYBR Green 1 dye based fluorescence assay; format: functional, organism-based; settings: MHOM/ET/67/HU3, RAW264.7
# How it was run: (§2)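 RAW 264.7 macrophages seeded at 100,000 cells/well in DMEM with 10% heat-inactivated FBS, 24 h at 37 °C, 5% CO₂. Infected with plateau-phase promastigotes (parasite:macrophage 16:1) for 24 h. Compounds serially diluted, final 391 nM–100 μM. Amastigote viability read by SYBR Green I after lysis and 3 freeze-thaw cycles. IC50 by nonlinear regression against excipient-treated controls. Miltefosine reference.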
# [6] = Cytotoxicity against human MRC5 cells assessed as reduction in cell viability measured after 96 hrs by resazurin assay; format: cell-based
# How it was run: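 Human MRC-5 fibroblasts grown in RPMI 1640 with 10% FBS. Exposed to 100, 10 and 1 μM in triplicate for 96 h. Then 10 μL of 700 μM resazurin added for 4 h and fluorescence read. Value is the mean of triplicates.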
# [7] = Selectivity index, ratio of CC50 for human MRC5 cells to IC50 for amastigote stage of Leishmania major (MHOM/IL/81/BNI) infected in BALB/c mouse peritoneal macrophages; format: toxicity; settings: read-out: Ratio CC50/IC50; how it was run: as §1
# [8] = Selectivity index, ratio of CC50 for human MRC5 cells to IC50 for amastigote stage of Leishmania donovani (MHOM/ET/67/HU3) infected in mouse RAW264.7 cells; format: toxicity, cell-based; settings: read-out: Ratio CC50/IC50; how it was run: as §1
# [9] = test system: Leishmania braziliensis; assay: Antileishmanial activity against amastigote stage of Leishmania braziliensis (MHOM/BR/75/M2903b) infected in mouse RAW264.7 cells assessed as reduction in parasitic proliferation measured by SYBR Green 1 dye based fluorescence assay; format: functional, organism-based; how it was run: as §2
# [10] = Selectivity index, ratio of CC50 for mouse RAW264.7 cells to IC50 for amastigote stage of Leishmania braziliensis (MHOM/BR/75/M2903b) infected in mouse RAW264.7 cells; format: toxicity, cell-based; settings: read-out: Ratio CC50/IC50; how it was run: as §1
# [11] = Selectivity index, ratio of CC50 for human MRC5 cells to IC50 for amastigote stage of Leishmania infantum (MHOM/FR/2008/LEM5700) infected in mouse RAW264.7 cells; format: toxicity, cell-based; settings: read-out: Ratio CC50/IC50; how it was run: as §1
# [12] = Selectivity index, ratio of CC50 for mouse RAW264.7 cells to IC50 for amastigote stage of Leishmania major (MHOM/IL/81/BNI) infected in BALB/c mouse peritoneal macrophages; format: toxicity; settings: read-out: Ratio CC50/IC50; how it was run: as §1
# [13] = Selectivity index, ratio of CC50 for human MRC5 cells to IC50 for amastigote stage of Leishmania braziliensis (MHOM/BR/75/M2903b) infected in mouse RAW264.7 cells; format: toxicity, cell-based; settings: read-out: Ratio CC50/IC50; how it was run: as §1
# [14] = test system: Leishmania amazonensis; assay: Antileishmanial activity against amastigote stage Leishmania amazonensis (MHOM/BR/73/M2269) infected in mouse RAW264.7 cells assessed as reduction in parasitic proliferation measured by SYBR Green 1 dye based fluorescence assay; format: functional, organism-based; settings: MHOM/BR/73/M2269, RAW264.7; how it was run: as §2
# [15] = test system: Leishmania infantum; assay: Antileishmanial activity against amastigote stage of Leishmania infantum (MHOM/FR/2008/LEM5700) infected in mouse RAW264.7 cells assessed as reduction in parasitic proliferation measured by SYBR Green 1 dye based fluorescence assay; format: functional, organism-based; settings: MHOM/FR/2008/LEM5700, RAW264.7; how it was run: as §2
# [16] = Selectivity index, ratio of CC50 for human MRC5 cells to IC50 for amastigote stage of Leishmania amazonensis (MHOM/BR/73/M2269) infected in mouse RAW264.7 cells; format: toxicity, cell-based; settings: read-out: Ratio CC50/IC50; how it was run: as §1
# [17] = test system: Leishmania major; assay: Antileishmanial activity against amastigote stage of Leishmania major (MHOM/IL/81/BNI) infected in BALB/c mouse peritoneal macrophages assessed as reduction in parasitic proliferation measured after 4 days by MayGrunwald-Giemsa stain based microscopic method; format: functional, organism-based; settings: Peritoneal macrophage, 96 h
# How it was run: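 BALB/c peritoneal macrophages on glass slides, 1.5×10⁵ cells/mL in RPMI 1640 with 15% FBS, 24 h attachment. Infected with stationary-phase promastigotes (1.5×10⁶/mL) for 24 h at 37 °C, 5% CO₂. Washed, then exposed 4 days to 100, 10, 1, 0.1 μM (DMSO ≤1% final). Methanol-fixed, May-Grunwald-Giemsa stained, amastigotes counted in 100 macrophages per duplicate well. IC50 from amastigotes/macrophage. Run twice.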
structure (smiles),measurement,setting,value
CCCCCCCCCCCCCCCCOP(=O)([O-])OCC[N+](C)(C)C [MILTEFOSINE],selectivity ratio,[1],10.2
same,selectivity ratio,[2],14.5
same,CC50 at 48 h,[3],43 µM
same,selectivity ratio,[4],23.5
same,IC50,[5],1.83 µM
same,CC50 at 96 h,[6],36.8 µM
same,selectivity ratio,[7],25.5
same,selectivity ratio,[8],20.1
same,IC50,[9],8.33 µM
same,selectivity ratio,[10],5.2
same,selectivity ratio,[11],12.4
same,selectivity ratio,[12],29.9
same,selectivity ratio,[13],4.4
same,IC50,[14],4.22 µM
same,IC50,[15],2.96 µM
same,selectivity ratio,[16],8.7
same,IC50,[17],1.44 µM
